Results pooled from the literature.
Protocols differ between the studies behind these lines.
Target: Myosin light chain kinase, smooth muscle (MYLK, Homo sapiens, UniProt Q15746)

O=c1[nH]c2ccccc2n1C1CCN(Cc2ccc(-c3[nH]c4cc5ncnc5cc4nc3-c3ccccc3)cc2)CC1 — remaining signal (cell-free assay; 0.5 µM): 104%
Nc1ncc(-c2nc(N3CCOCC3)nc(N3CCOCC3)n2)c(C(F)F)n1 — remaining binding (binding; competition with immobilised ligand; 10 µM): 78%
COc1ncccc1-c1cnn2ccc(N3CCN(C(=O)OC(C)C)CC3)nc12 — remaining binding (binding; competition with immobilised ligand; 1 µM): 85%
CC(C)(C)c1cc(C=C(C#N)C#N)cc(Br)c1O — remaining activity (enzyme activity; inhibitor; 0.5 µM): 90.6%
Cn1cc(-c2cccc(N3CCc4c(sc5c4CC(C)(C)C5)C3=O)c2CO)cc(Nc2ccncn2)c1=O — inhibition (enzyme activity; inhibitor; 1 µM): -4%
C#Cc1n[nH]c2c(-c3cn([C@@H](C)c4ccccc4)c(=O)[nH]c3=O)cc(F)cc12 — inhibition (enzyme activity; inhibitor; 0.1 µM): -0.2%
Cc1nn(C)cc1-c1nc2c(N3CCN(Cc4ccc(Cl)cc4)CC3)c(Cl)cnc2[nH]1 — remaining binding (binding; competition with immobilised ligand; 1 µM): 89%
Cn1cncc1[C@](O)(COc1ccc(C#N)cc1-c1ccc(OC(F)(F)F)cc1)c1ccc(C#N)cc1 — remaining binding (cell-free assay; competition with immobilised ligand; 1 µM): 88%
C#Cc1n[nH]c2c(-c3cn([C@@H](C)c4ccccn4)c(=O)[nH]c3=O)cc(F)cc12 — inhibition (enzyme activity; inhibitor; 0.1 µM): 1.4%
